According to ChEMBL document CHEMBL1144254, “Synthesis and SAR of novel 4,5-diarylimidazolines as potent P2X7 receptor antagonists” (Bioorg Med Chem Lett, 2005):

Test system: U373 MG
Assay: Inhibitory concentration against YOPRO-1 dye uptake in U373MG cells stably expressing human P2X purinoceptor 7 using fluorescence assay
Type: functional, cell-based, U-373MG ATCC
Outline: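 U373 cells stably expressing human P2X7 were grown overnight on collagen-coated plates at 35,000 cells/well. They were then preincubated 20 min at 37°C with increasing compound concentrations, in duplicate, in Mg²⁺/Ca²⁺-free HBSS. YO-PRO-1 iodide and then Bz-ATP were added, followed by 1.5 h at 37°C. Fluorescence was read at 485/530 nm against a no-compound control, and IC50 came from a nonlinear sigmoidal fit; means of duplicates, one or two experiments.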

| Structure (SMILES) | IC50 |
| --- | --- |
| FC(F)(F)c1ccc(CC2=N[C@H](c3ccccc3)[C@H](c3ccccc3)N2)cc1 | 400 nM |
| Fc1ccccc1CC1=N[C@H](c2ccccc2)[C@H](c2ccccc2)N1 | 580 nM |
| c1ccc([C@H]2C[C@@H]2C2=N[C@H](c3ccccc3)[C@H](c3ccccc3)N2)cc1 | > 1000 nM |
| c1ccc(CCCC2=N[C@H](c3ccccc3)[C@H](c3ccccc3)N2)cc1 | 540 nM |
| COc1ccc(CCC2=N[C@H](c3ccccc3)[C@H](c3ccccc3)N2)cc1OC | > 3000 nM |
| COc1ccccc1CCC1=N[C@H](c2ccccc2)[C@H](c2ccccc2)N1 | 830 nM |
| Clc1ccc(CCC2=N[C@H](c3ccccc3)[C@H](c3ccccc3)N2)cc1 | > 1000 nM |
| c1ccc([C@H]2N=C(CC3Cc4ccccc4C3)N[C@H]2c2ccccc2)cc1 | 240 nM |
| Cc1ccccc1CC1=N[C@H](c2ccccc2)[C@H](c2ccccc2)N1 | 320 nM |
| Clc1ccc(CCC2=N[C@H](c3ccccc3)[C@H](c3ccccc3)N2)cc1Cl | 1400 nM |
| Fc1cccc(CC2=N[C@H](c3ccccc3)[C@H](c3ccccc3)N2)c1F | 930 nM |
| Clc1ccc(CC2=N[C@H](c3ccccc3)[C@H](c3ccccc3)N2)cc1 | 270 nM |
| c1ccc(C2=N[C@@H](c3ccccc3)[C@@H](c3ccccc3)N2)cc1 | 3800 nM |
| COc1cccc(CC2=N[C@H](c3ccccc3)[C@H](c3ccccc3)N2)c1OC | > 3000 nM |
| COc1ccc(CCC2=N[C@H](c3ccccc3)[C@H](c3ccccc3)N2)cc1 | > 3000 nM |
| c1ccc(CCCCC2=N[C@H](c3ccccc3)[C@H](c3ccccc3)N2)cc1 | 610 nM |
| Cc1ccc(CCC2=N[C@H](c3ccccc3)[C@H](c3ccccc3)N2)cc1 | 2190 nM |
| CC(Cc1ccccc1)C1=N[C@H](c2ccccc2)[C@H](c2ccccc2)N1 (some centres not stated) | 570 nM |
| c1ccc(C(CC2=N[C@H](c3ccccc3)[C@H](c3ccccc3)N2)c2ccccc2)cc1 | 320 nM |

The next molecules have a lower IC50 than those just listed; values first:

| IC50 | Structure (SMILES) |
| --- | --- |
| 220 nM | Fc1ccc(CCC2=N[C@H](c3ccccc3)[C@H](c3ccccc3)N2)cc1 |
| 30 nM | C[C@@H](CC1=N[C@H](c2ccccc2)[C@H](c2ccccc2)N1)c1ccccc1 |
| 160 nM | Fc1ccccc1CCC1=N[C@H](c2ccccc2)[C@H](c2ccccc2)N1 |
| 70 nM | Clc1ccccc1CCC1=N[C@H](c2ccccc2)[C@H](c2ccccc2)N1 |
| 30 nM | Clc1cccc(CC2=N[C@H](c3ccccc3)[C@H](c3ccccc3)N2)c1 |
| 160 nM | Clc1ccccc1CC1=N[C@H](c2ccccc2)[C@H](c2ccccc2)N1 |
| 120 nM | Fc1ccc(CCC2=N[C@H](c3ccccc3)[C@H](c3ccccc3)N2)cc1F |
| 80 nM | Fc1cccc(CC2=N[C@H](c3ccccc3)[C@H](c3ccccc3)N2)c1 |
| 40 nM | Fc1cccc(CCC2=N[C@H](c3ccccc3)[C@H](c3ccccc3)N2)c1 |
| 120 nM | Clc1cccc(CCC2=N[C@H](c3ccccc3)[C@H](c3ccccc3)N2)c1 |
| 80 nM | c1ccc(CCC2=N[C@H](c3ccccc3)[C@H](c3ccccc3)N2)cc1 |
| 110 nM | C[C@H](C1=N[C@H](c2ccccc2)[C@H](c2ccccc2)N1)c1ccccc1 |
| 50 nM | c1ccc([C@H]2N=C(C3Cc4ccccc4C3)N[C@H]2c2ccccc2)cc1 |
| 80 nM | Cc1ccc(CC2=N[C@H](c3ccccc3)[C@H](c3ccccc3)N2)cc1 |
| 30 nM | Fc1ccc(CC2=N[C@H](c3ccccc3)[C@H](c3ccccc3)N2)cc1F |
| 10 nM | CC(C)(CC1=N[C@H](c2ccccc2)[C@H](c2ccccc2)N1)c1ccccc1 |
| 70 nM | Cc1ccccc1CCC1=N[C@H](c2ccccc2)[C@H](c2ccccc2)N1 |
| 80 nM | Fc1ccc(CC2=N[C@H](c3ccccc3)[C@H](c3ccccc3)N2)cc1 |
